The record followed here is ChEMBL document CHEMBL1148329, “Synthesis and structure-activity studies on N-[5-(1H-imidazol-4-yl)-5,6,7,8-tetrahydro-1-naphthalenyl]methanesulfonamide, an imidazole-containing alpha(1A)-adrenoceptor agonist” (J Med Chem, 2004).

Assay [1] deals with T1, Alpha-1D adrenergic receptor (Rattus norvegicus) (UniProt P23944).
T1 sequence (whole entry): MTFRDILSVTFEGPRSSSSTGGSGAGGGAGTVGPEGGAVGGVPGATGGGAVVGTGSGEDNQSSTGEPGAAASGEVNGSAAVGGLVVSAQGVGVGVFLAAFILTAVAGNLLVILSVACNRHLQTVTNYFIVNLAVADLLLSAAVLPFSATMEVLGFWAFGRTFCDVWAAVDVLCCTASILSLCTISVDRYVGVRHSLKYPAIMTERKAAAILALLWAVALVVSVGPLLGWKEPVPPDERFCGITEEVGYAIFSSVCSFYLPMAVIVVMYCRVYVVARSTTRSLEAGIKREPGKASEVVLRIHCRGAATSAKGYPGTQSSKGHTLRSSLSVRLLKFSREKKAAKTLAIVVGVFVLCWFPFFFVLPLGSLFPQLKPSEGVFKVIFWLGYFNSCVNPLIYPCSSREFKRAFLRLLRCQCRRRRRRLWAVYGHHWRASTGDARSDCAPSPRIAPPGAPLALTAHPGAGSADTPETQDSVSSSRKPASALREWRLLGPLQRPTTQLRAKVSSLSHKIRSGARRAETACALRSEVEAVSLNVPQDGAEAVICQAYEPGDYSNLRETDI
Nature of the assay: Functional agonism of the compounds to constrict tissue containing the alpha-1D adrenergic receptor in rat aorta. The assay is classed as tissue-based. Summed up:
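Agonist dose–response curves were run on isolated tissue: rabbit urethra for α1A, rat spleen for α1B, and rat aorta for α1D.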

Assay [2] in a line: Selectivity is ratio of efficacy of alpha-1B to that of alpha1A adrenoceptor. The assay is classed as functional.
The target of assay [3] is T2, Alpha-1B adrenergic receptor (Rattus norvegicus) (UniProt P15823).
T2 sequence (whole entry): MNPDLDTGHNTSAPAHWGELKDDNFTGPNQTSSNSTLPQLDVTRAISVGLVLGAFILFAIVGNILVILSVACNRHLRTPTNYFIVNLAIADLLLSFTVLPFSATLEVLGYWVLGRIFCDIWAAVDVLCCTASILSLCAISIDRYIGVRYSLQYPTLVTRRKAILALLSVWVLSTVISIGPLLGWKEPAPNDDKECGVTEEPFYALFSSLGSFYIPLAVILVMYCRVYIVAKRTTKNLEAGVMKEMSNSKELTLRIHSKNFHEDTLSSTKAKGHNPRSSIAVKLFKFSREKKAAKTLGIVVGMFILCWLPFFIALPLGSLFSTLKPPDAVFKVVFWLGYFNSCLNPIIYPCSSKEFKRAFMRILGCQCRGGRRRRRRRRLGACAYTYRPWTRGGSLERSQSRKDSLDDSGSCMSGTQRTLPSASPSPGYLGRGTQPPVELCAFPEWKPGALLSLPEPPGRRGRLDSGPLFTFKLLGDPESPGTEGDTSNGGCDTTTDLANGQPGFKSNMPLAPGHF
Nature of the assay: Efficacy relative to phenylephrine (PE) to constrict tissue containing the alpha-1B adrenergic receptor in rat spleen. The assay is classed as functional, tissue-based.

In assay [4] the target is T3, Alpha-1A adrenergic receptor (Rattus norvegicus, UniProt P43140).
T3 sequence (P43140 whole entry): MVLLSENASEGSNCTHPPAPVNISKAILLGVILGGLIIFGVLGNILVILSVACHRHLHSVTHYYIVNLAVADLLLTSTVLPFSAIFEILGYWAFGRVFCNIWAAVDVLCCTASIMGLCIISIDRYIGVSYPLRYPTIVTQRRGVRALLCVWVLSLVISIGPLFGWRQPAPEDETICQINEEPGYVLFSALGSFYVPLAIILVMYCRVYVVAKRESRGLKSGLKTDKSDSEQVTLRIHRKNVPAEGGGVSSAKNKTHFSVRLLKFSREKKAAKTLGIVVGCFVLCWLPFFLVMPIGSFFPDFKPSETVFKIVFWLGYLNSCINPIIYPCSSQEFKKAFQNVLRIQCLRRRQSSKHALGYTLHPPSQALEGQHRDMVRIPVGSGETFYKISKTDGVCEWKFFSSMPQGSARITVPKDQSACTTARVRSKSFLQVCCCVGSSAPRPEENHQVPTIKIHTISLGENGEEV
Nature of the assay: In vitro binding affinity towards alpha-1A adrenergic receptor of rat submaxillary gland in radioligand binding assay. The procedure, abridged:
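Radioligand binding at α1 subtypes: α1A from rat submaxillary gland, α1B hamster clone, α1D rat clone. Run essentially per an earlier method.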

For assay [5], the target named is T4, Alpha-2A adrenergic receptor (Rattus norvegicus) (UniProt P22909).
T4 sequence (whole entry): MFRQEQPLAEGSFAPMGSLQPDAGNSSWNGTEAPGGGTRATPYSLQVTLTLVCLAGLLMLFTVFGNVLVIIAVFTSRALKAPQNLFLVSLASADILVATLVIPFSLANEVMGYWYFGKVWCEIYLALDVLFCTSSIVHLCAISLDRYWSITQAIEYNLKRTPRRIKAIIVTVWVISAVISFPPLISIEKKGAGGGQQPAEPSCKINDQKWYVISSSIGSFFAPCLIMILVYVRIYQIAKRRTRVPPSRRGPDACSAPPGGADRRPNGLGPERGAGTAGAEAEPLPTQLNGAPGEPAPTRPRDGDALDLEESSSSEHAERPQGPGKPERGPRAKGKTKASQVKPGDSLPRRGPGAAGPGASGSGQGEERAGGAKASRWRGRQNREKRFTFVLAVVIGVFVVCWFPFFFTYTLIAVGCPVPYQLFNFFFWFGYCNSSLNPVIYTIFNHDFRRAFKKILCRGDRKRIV
Conditions: Vas deferens.

Turning to `COc1ccc(OC)c(C(O)CN)c1` (stereo not drawn) [DESGLYMIDODRINE], the pD2 in assay [1] is 5.73. Further, the Selectivity in assay [2] was found to be 12.

`CN(c1cccc2c1CCCC2c1c[nH]cn1)S(C)(=O)=O` (stereo not drawn) returned an Efficacy in assay [3] of 21.

As to `CC(N)C(O)c1ccccc1` (stereo not drawn) [PHENYLPROPANOLAMINE], the pD2 in assay [1] came out at 4.12; in assay [5], 5.17. This compound showed an inhibition constant (Ki) in assay [4] of 9.77 µM. For the same compound, in assay [2], the Selectivity worked out at 1.

Regarding `O=S(=O)(CC(F)(F)F)Nc1cccc2c1CCCC2c1c[nH]cn1` (single isomer, unassigned; (+)), the “Log Ki” value in assay [4] is reported as -6.91.
